WT yeast gro inh – growth inhibition of WT strain, primary screen, mitochondrial fusion inhibitor project, WT and mutant strains, chemical genetic; mitochondrial fusion phenotypic screen; 2.1% of 190,000 active; inhibition, % at 10 µM; AID 1362, 2008; in the data active = inhibition above about 58%; tested in S. cerevisiae
T cruzi inh – inhibitors of intracellular T. cruzi growth, primary screen, luminescence, NIH3T3 host cells. T. cruzi beta-gal in NIH3T3, 90 h. inhibition, % (test concentration not listed). 1.4% of 300,000 active. AID 1885, 2009;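 active = mean inhibition across valid replicates above about 55%, limit read from the data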;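 also: signal also drops with host cell toxicity which is not excluded here; 0% = plate median of DMSO wells and 100% = zero luminescence signal; higher percent means less beta-gal luminescence so fewer parasites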
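compound dosing = single 50 nL compound addition per well in DMSO | material = NIH/3T3 host cells with β-galactosidase reporter T. cruzi | input = 5,000 host fibroblasts per well | timing = ≥90 h infection period, 3 h prior cell attachment | read-out basis = percent inhibition of parasite-derived β-gal signal | detection = GalScreen β-gal luminescence, detergent lysis, 60 min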
CSC inhib – cancer stem cell viability inhibitors, primary screen, luminescence; cancer stem cell-like cells viability; inhibition, % at 7.5 µM; 1.1% of 300,000 active; AID 2717, 2010; in the data active = inhibition above about 75%; tested in HMLE shEcad cells
Mot1-301 SUMO – yeast Mot1-301 growth rescue at high temperature, primary screen, SUMOylation pathway inhibitor project, S. cerevisiae, ATP luminescence, 38.5C; S. cerevisiae Mot1-301 growth rescue; percent above DMSO median, 100 means doubled; growth rescue, % at 18.8 µM; 1% of 320,000 active;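 active = every valid replicate shows activation above 250% relative to neutral control wells; inactive = the rest, any valid replicate at or below 250%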;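 also: OY570 slx delta 5 strain wells were the positive control but not used for scaling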
Beta apoptosis – inhibitors of cytokine-induced beta cell apoptosis, primary screen, luminescence; INS-1E cytokine-induced death, ATP luminescence, 48 h; percent of positive-control rescue, neutral wells zero; protection from apoptosis, % (concentration not given with the values); 0.8% of 300,000 active; AID 435005, 2010;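 active = Every replicate reaches about 75%, or at least half do and their mean reaches it too, limit read from the data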;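 also: 0% = cytokine-treated negative control wells and 100% = positive control rescue; higher means more ATP so stronger rescue from cytokine killing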
Efflux pump inh – inhibitors of Candida efflux pumps in yeast, primary screen, S. cerevisiae, Nile Red, multiplex | S. cerevisiae Candida pump triplex | inhibition, % at 10 µM | 0.44% of 330,000 active;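 active = plate passing quality check with inhibition over a set limit, or well fluorescence over plate mean plus 4 SD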;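 also: Nile Red retained in pooled yeast measured as flow cytometry median fluorescence; 0% = buffer negative control and 100% = Enniatin B positive control; higher means more Nile Red kept so more efflux inhibition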
Yeast cmpd fluor – counter-screen for efflux pump inhibitors: compound fluorescence; shares compounds with Efflux pump inh; S. cerevisiae AD/pABC3, flow cytometry; fluorescence ratio to DMSO, % at 10 µM; 4% of 1,700 active;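 active = fluorescence ratio to DMSO above its plate's cutoff, the plate mean ratio plus 5 SD, cut at about 210% in these data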;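 also: unstained yeast with no Nile Red so the signal is compound autofluorescence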
Mdr1 pump inh – inhibitors of Candida albicans Mdr1 efflux, confirmation, flow cytometry, singleplex, Cherry Pick1 set. shares compounds with Efflux pump inh. S. cerevisiae AD/CaMDR1, Nile Red efflux. inhibition, % at 10 µM. 1% of 1,700 active. AID 588518, 2011; in the data active = inhibition above about 26%;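 also: 0% = DMSO vehicle and 100% = reference inhibitor; higher means more Nile Red retained so more efflux inhibition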
Cdr2 pump inh – inhibitors of Candida albicans Cdr2 efflux pump, confirmation, S. cerevisiae AD/CaCDR2, flow cytometry, cherry pick 1, singleplex | shares compounds with Efflux pump inh | Nile Red retention | Nile Red retention ratio vs DMSO, % at 10 µM | 4% of 1,700 active; in the data active = Nile Red retention ratio vs DMSO above about 190%;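 also: higher ratio means more blocking of Cdr2 efflux of the dye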
Cdr1 pump inh – inhibitors of Candida albicans Cdr1 efflux pump, confirmation, S. cerevisiae AD/CaCDR1, flow cytometry, cherry pick 1, singleplex; AID 588522, 2011; shares compounds with Efflux pump inh; 1% of 1,700 active; inhibition, % at 10 µM; Nile Red efflux;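 active = inhibition above the screen-wide mean plus twice its standard deviation, cut at about 32% in these data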
An asterisk follows results filed as active; nt = no result shown. Rows were chosen to be rich in hits. Some 4.8% of all compounds tested hit in one or more screens of this group.

SMILES	WT yeast gro inh	T cruzi inh	CSC inhib	Mot1-301 SUMO	Beta apoptosis	Efflux pump inh	Yeast cmpd fluor	Mdr1 pump inh	Cdr2 pump inh	Cdr1 pump inh
O=C(c1cc(-c2ccc(F)cc2)nc2ccccc12)N1CCN(C2CCS(=O)(=O)C2)CC1 (stereo not given)	nt	nt	nt	0	10	0	nt	nt	nt	nt
CC(C)CCc1noc(CN(C)CCC2CCOCC2)n1	nt	40	-14	4	2	0	nt	nt	nt	nt
Cc1cc(C)c(S(=O)(=O)N2CCc3ccccc32)c(C)c1	nt	18	-9	-18	-8	0.9*	207	0	108	0
COc1ccc(CNC(=O)c2ccc(-c3ccccc3)cc2)cc1	0	-11	3	13	-3	0	nt	nt	nt	nt
COc1ccc(NC(=O)C2OC3OC(C)(C)OC3C3OC(C)(C)OC23)cc1 (stereo not given)	-1	-4	-5	-13	1	1.5*	101	0	120	0
CN1CCN(C2=Nc3cc(F)ccc3Cc3ccccc32)CC1	0	15	-5	6	4	0	nt	nt	nt	nt
CCn1ncc(/C=N\NC(=O)COc2cc(C)cc(C)c2)c1C	4	-14	18	15	-6	13*	102	0	104	0
COc1ccc(S(=O)(=O)N(C)C[C@H]2Oc3c(NC(=O)NC4CCCCC4)cccc3C(=O)N([C@H](C)CO)C[C@@H]2C)cc1	nt	nt	-5	-1	-4	131*	127	28*	97	17
COc1ccc(C2c3ccc4ccccc4c3Oc3ncn(CCN4CCOCC4)c(=N)c32)cc1OC (stereo not given)	nt	36	nt	-9	nt	0	nt	nt	nt	nt
COc1ccc(CNC(=O)COC(=O)CCC2CCCCC2)cc1	13	-14	-26	0	-4	1	nt	nt	nt	nt
CC1Cc2cc(S(=O)(=O)NCc3ccccc3)ccc2N1C(=O)C1CCC1 (stereo not given)	nt	-35	5	-10	7	0	100	0	105	0
c1ccc(C2c3[nH]c4ccccc4c3CCN2Cc2cccn2-c2ccccn2)nc1 (stereo not given)	nt	39	4	106	17	0	nt	nt	nt	nt
O=C(Nc1ccccc1)Nc1cccc(C(F)(F)F)c1	38	40	-1	6	26	0	nt	nt	nt	nt
O=C(CC1C(=O)NCCN1Cc1cccc(F)c1)NC1CCCCC1 (stereo not given)	nt	-9	-4	-8	-3	0	nt	nt	nt	nt
O=c1[nH]c(CN2CCN(S(=O)(=O)/C=C/c3ccccc3)CC2)nc2ccccc12	-6	12	1	3	-2	0	nt	nt	nt	nt
Cc1ccc(-c2nnc(Nc3ccc4c(c3)OCO4)c3ccccc23)cc1S(=O)(=O)NCCO	-3	18	3	-13	5	13*	106	0	107	0
C=CCn1c(SCC#N)nc2ccccc2c1=O	-12	-1	-6	-1	-1	0.6*	93	0	106	0
CCN(Cc1ccccc1)C(c1ccncc1)c1nnnn1C(C)(C)C (stereo not given)	3	12	nt	123	nt	0.4*	102	0	107	0
O=C(NCc1ccccc1)C1(c2cccc(F)c2)CCCC1	13	nt	-11	-12	-6	0	nt	nt	nt	nt
CN(Cc1nc2ccccc2n1C)C(=O)c1ccco1	nt	-6	0	6	nt	0	nt	nt	nt	nt
CCOC(=O)/C(C#N)=C/C1=C(N2CCOCC2)C(C)(C)OCC1	nt	-9	-11	-6	-4	0.9*	94	0	99	0
Cc1cccc(C(=O)Nc2nnc(SCC(=O)Nc3ccc4c(c3)oc3ccccc34)s2)c1	-7	-9	3	-3	-1	4.2*	92	0	114	0
Cc1csc(NC(=O)CCNS(=O)(=O)c2ccc3c(c2)c(=O)n(C)c(=O)n3C)n1	12	-22	-9	7	-3	6.7*	98	0	105	0
COc1cccc(S(=O)(=O)Nc2cccc(C(=O)N3CCCC3)c2)c1	nt	-7	-16	0	-3	-1	nt	nt	nt	nt
O=C(C1CCN(Cc2ccc(OCc3ccccc3)cc2)CC1)N1CCCC1	-19	-4	-7	7	-8	0	nt	nt	nt	nt
SMILES	WT yeast gro inh	T cruzi inh	CSC inhib	Mot1-301 SUMO	Beta apoptosis	Efflux pump inh	Yeast cmpd fluor	Mdr1 pump inh	Cdr2 pump inh	Cdr1 pump inh
CCCCCC[N+](C)(C)CC/C=C1/c2ccccc2Sc2ccc(Cl)cc21	nt	46	6	101	26	0	nt	nt	nt	nt
Cc1ccc2nc(NC(=O)CSc3nc4ccccc4o3)sc2c1	5	-23	2	59	3	0.6*	154	1	127	0
Cc1ccc(-c2nc(-c3ccncc3)no2)cc1C	nt	-20	6	31	nt	0	nt	nt	nt	nt
COc1ccccc1-c1nc(C(N)=O)c2[nH]c(=O)n(-c3cccc(C)c3)c2n1	-1	12	-13	-20	1	0.4*	104	1	112	1
O=C(CSc1ccc(-c2ccccc2)nn1)NC1CCCCC1	nt	-3	-2	65	-1	5.7*	98	0	95	0
Cc1cc(C(=O)NC2CC(C)(C)Cc3c2cnn3-c2ccc(F)cc2)no1 (stereo not given)	nt	8	-5	-6	-1	0	103	0	101	0
C=CCNC(=S)NNC(=O)COc1ccc(Cl)cc1Cl	68*	-1	47	21	1	15*	104	-1	98	0
CC1CC(C)CN(S(=O)(=O)c2cc(C(=O)O)c(Cl)s2)C1 (stereo not given)	10	-14	-13	-6	1	9.7*	101	0	94	0
NC(=O)N/N=C/c1ccc([N+](=O)[O-])o1	nt	nt	-2	144	-5	0	nt	nt	nt	nt
CCCCOc1ccc(C2CC(=O)NC2=O)cc1 (stereo not given)	-13	-2	-12	5	-1	0	nt	nt	nt	nt

Source: PubChem (several laboratories)
